Bioassay records (PubChem)
T cell HTS – modulators of CD8 T cell-vesicle binding, primary screen, mouse 2C CD8+ T cells, flow cytometry; 2C CD8+ T cell-vesicle binding; stronger effect = lower value; response (vesicle binding), % at 7 µM; 330,000 compounds, 0.068% hits; AID 2052, 2009;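 active = response, share of CD8 T cells binding vesicles, and their 90th percentile fluorescence all below set limits, cut at about 80% in these data, passing the limit was not always enough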;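 also: values below 100% mean blocked vesicle binding to the CD8+ T cells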
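incubation = binding step 1.5 h, 37 °C, antibody labelling 20 min, ice | test system = 2C mouse CD8+ T cells | read-out basis = percent CD8+ FL2 mean versus row control | controls = Peptide-free naked vesicles (low) and QL9 vesicles with 0.7% DMSO vehicle (high) | detection = flow cytometry of vesicle-bound cells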
Mcl1-Bid inh – Mcl-1/Bid binding inhibitors, primary screen, biochemical, TR-FRET, 1536-well | 220,000 compounds, 0.97% hits | inhibition, % at 21.7 µM | Induced myeloid leukemia cell differentiation protein Mcl-1 (Homo sapiens), Q07820 | AID 1021, 2008 | TR-FRET Mcl-1/Bid-Dy647 peptide binding;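 active = compounds that cut the binding signal by more than half at the single screening dose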;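 also: His-tagged Mcl-1 with europium anti-His antibody binding Bid BH3 peptide; 0% = Mcl-1 plus peptide wells and 100% = peptide-only wells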
Target sequence (Q07820 whole entry, looked up): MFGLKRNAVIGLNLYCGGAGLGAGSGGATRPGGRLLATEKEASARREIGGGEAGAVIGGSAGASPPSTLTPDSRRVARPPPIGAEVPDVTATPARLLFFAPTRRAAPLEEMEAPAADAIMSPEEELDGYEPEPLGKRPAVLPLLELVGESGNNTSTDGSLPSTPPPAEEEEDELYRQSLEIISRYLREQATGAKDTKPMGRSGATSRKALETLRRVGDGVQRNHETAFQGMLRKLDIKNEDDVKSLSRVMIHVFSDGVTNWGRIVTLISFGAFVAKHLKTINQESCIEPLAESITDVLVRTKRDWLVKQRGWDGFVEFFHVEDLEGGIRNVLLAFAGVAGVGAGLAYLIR
MCL1-BIM inh – inhibitors of MCL1 binding to BIM-BH3, primary screen, biochemical, fluorescence polarization. Induced myeloid leukemia cell differentiation protein Mcl-1 (Homo sapiens), Q07820. GST-MCL1 / FITC-Bim-BH3 fluorescence polarization. inhibition, % at 10.9 µM. 320,000 compounds, 0.68% hits. AID 2057, 2009;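 active = inhibition above the mean inhibition of all tested compounds plus 3 SD, set per campaign, cut at about 40% in these data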;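 also: 0% = DMSO wells and 100% = unlabeled Bim-BH3 peptide control; higher means more loss of mP so more displacement of Bim peptide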
Mcl1-Noxa inh – Mcl-1/Noxa binding inhibitors, primary screen, biochemical, TR-FRET, 1536-well; TR-FRET Mcl-1/Noxa peptide binding, 2 h; inhibition, % at 21.7 µM; AID 1022, 2008; 220,000 compounds, 1.5% hits;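 active = compounds that cut the protein-peptide binding signal by more than 50% relative to plate controls in a single-dose test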;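 also: His-tagged Mcl-1 with rhodamine Noxa BH3 peptide and terbium anti-His antibody; 0% = Mcl-1 plus Noxa peptide wells and 100% = peptide-only wells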
Mcl-1 Bim block – inhibitors of Bim peptide binding to Mcl-1, primary screen, biochemical, bead-based flow cytometry, multiplex; inhibition, % at 10 µM; Induced myeloid leukemia cell differentiation protein Mcl-1 (Homo sapiens), Q07820; 190,000 compounds, 0.1% hits; Bim peptide-Mcl-1 binding; in the data active = inhibition above about 40%;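 also: 0% = no compound tracer wells and 100% = peptide blocker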
Pemphigus Ab inh – inhibitors of pemphigus antibody binding to DSG3, primary screen, biochemical, bead-based, flow cytometry, scFv-GFP. Desmoglein-3 (Homo sapiens), P32926. DSG3-coupled beads, scFv-anti-DSG3-GFP binding; stronger effect = lower value. binding (percent of control), % at 10 µM. 310,000 compounds, 0.48% hits;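 active = binding more than 3 SD below its plate's average and above zero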
The depositor's hits bear a star; i = inactive; ? = inconclusive; nt = no result given. Rows were chosen to be rich in hits. Some 2.3% of all compounds tested hit in one or more screens of this group.

SMILES | T cell HTS | Mcl1-Bid inh | MCL1-BIM inh | Mcl1-Noxa inh | Mcl-1 Bim block | Pemphigus Ab inh
COc1cccc(NC(=O)/C=C/c2ccc(S(=O)(=O)N3CCOCC3)cc2)c1 | 316.7 | nt | -6.0 | nt | nt | 73.3*
N#C/C(=C/c1ccc(-c2ccc(S(N)(=O)=O)cc2)o1)c1nc2ccccc2s1 | 949.5 | 53.0* | 15.4 | 20.8 | -23.0 | 95.7
Cc1ccc(NC2=C(Cl)C(=O)OC2OC(=O)c2ccco2)c(C)c1 (stereo not given) | 472.9 | 0.7 | -6.1 | 15.7 | 4.0 | 97.6
COC(=O)COc1ccc(S(=O)(=O)NCc2ccccn2)cc1 | 253.4 | nt | 0.2 | nt | nt | 99.6
COc1ccc(NC(=O)c2ccc(NC(=O)CN3CCN(c4ccccc4)CC3)cc2)cc1 | 169.1 | nt | nt | nt | nt | 5.2*
COCCCn1c(=O)c2sccc2n2c(CCCC(=O)NCc3ccc(F)cc3)nnc12 | 261.9 | nt | -0.7 | nt | nt | nt
CC(O)(Cc1ccccn1)Cc1ccccn1 | nt | nt | nt | nt | nt | 118.2
CCCC1=C(C(=O)OCC)C(c2ccc(OC)c(CSc3ccccn3)c2)C(C#N)=C(N)O1 (stereo not given) | 226.3 | -14.2 | 5.5 | 8.7 | -4.0 | 103.0
COc1ccccc1Nc1ccc2c(O)cc(S(=O)(=O)O)cc2c1 | nt | nt | nt | nt | nt | 93.2
Cc1ccc(S(=O)(=O)n2ccc3c(OCCOCCNCc4ccc(F)cc4)cccc32)cc1 | 241.0 | nt | 4.8 | nt | nt | 113.3
Cc1[nH]n(-c2ccc(Br)cc2)c(=O)c1C=Nc1ccc(S(=O)(=O)Nc2nccs2)cc1 | 136.3 | -71.3 | 10.4 | 78.7* | 0.0 | 119.9
O=C1C(=Cc2ccco2)C(=O)c2ccccc21 | i | -50.2 | 18.4 | 35.5 | 0.0 | 121.0
COc1ccc(/C=N/Nc2ncc(-c3ccccc3)cn2)c(OC)c1 | 285.1 | 40.2 | -4.9 | 51.8* | -2.0 | 99.2
CCN(CC)S(=O)(=O)c1ccc(N2CCOCC2)c(NC(=O)c2c3c(nc4ccccc24)CCC3)c1 | 181.2 | 19.7 | 24.4 | 91.0* | -2.0 | 123.5
Cc1ccc(C(=O)Oc2ccc(C(=O)COC(=O)C3CC(=O)N(Cc4ccco4)C3)cc2)cc1 (stereo not given) | 331.3 | 57.0* | 11.1 | -216.3 | 0.0 | 89.9
Cc1ccc(Cl)c2c1=NC(=O)C=2c1[nH]c(=S)[nH]c1O | 196.8 | -100.4 | 6.4 | 53.0* | 1.0 | 102.5
COc1ccc(C(=O)N2c3ccccc3CC2C)cc1OC (stereo not given) | 912.1 | 0.8 | 3.1 | 74.3* | -3.0 | ?
O=c1/c(=C\c2cc([N+](=O)[O-])cc([N+](=O)[O-])c2O)sc2nc3ccccc3n12 | 573.0 | 91.2* | -54.1 | 105.2* | -1.0 | 109.3
COc1ccc(NC(=O)C2(S(=O)(=O)c3ccc(C)cc3)CC2)cc1 | 200.3 | nt | 2.2 | nt | nt | nt
COc1ccc(-n2c(Cc3cccn3C)nnc2SCC(=O)NCc2ccccc2Cl)cc1 | 350.2 | 64.8* | 2.8 | -6.3 | -1.0 | 104.7
COc1cccc(NC(=O)CSc2nnc(CNC(=O)c3ccccc3F)o2)c1 | 252.5 | nt | 4.9 | nt | nt | 104.7
Cc1ccc(S(=O)(=O)N/N=C/c2cnn(C)c2C)cc1 | 237.3 | 70.1* | 0.5 | 4.0 | -8.0 | 104.8
COc1ccc(-n2c(SCC(=O)O)nc3sc4c(c3c2=O)CCCC4)cc1 | 214.1 | nt | -1.2 | nt | nt | 78.9*
CCOc1ccccc1CNc1ccc(O)cc1 | nt | -25.9 | nt | 72.3* | 7.0 | 97.8
CSc1c(CC(=O)Nc2ccccc2C(F)(F)F)n(Cc2ccccc2)c2ccccc12 | 290.6 | 58.5* | 3.0 | 9.8 | 7.0 | 106.7
CC(=O)Nc1cccc(C(=O)NNC(=O)c2ccccc2-n2cccc2)c1 | 324.1 | nt | 2.7 | nt | nt | 108.0
O=C(Nc1ccc(N2CCCCC2)cc1)c1ccc(F)cc1F | 464.1 | -26.0 | 2.7 | 1.8 | nt | 115.5
COc1ccc(/C=N/n2c(-c3ccccc3)n[nH]c2=S)cc1 | 297.6 | nt | -9.0 | nt | nt | 96.9
COc1ccc(C(=O)OCC(=O)Nc2cccc(S(=O)(=O)NC3=NCCCCC3)c2)cc1[N+](=O)[O-] | nt | nt | nt | nt | nt | 118.9
